Reference: PubChem BioAssay
Values joined by “and” are separate entries in the source; they are usually repeats but may differ in a detail not shown here. Identical values can stand only once. Active and inactive are the calls of the source. Unless noted, how the calls were made is not given here.

Columns and labels:
[1] = target: Pantothenate synthetase (Mycobacterium tuberculosis (strain ATCC 25618 / H37Rv)) (UniProt P9WIL5); experiment: Recombinant Mtb pantothenate synthetase (PanC) inhibitors, coupled enzyme, confirmatory (AID 375); settings: coupled enzyme assay; at 10 µM, stronger effect = higher value;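 further: 0% = full reaction with vehicle and 100% = no enzyme background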
Chain of Pantothenate synthetase (Mycobacterium tuberculosis (strain ATCC 25618 / H37Rv)) (P9WIL5 whole entry, looked up): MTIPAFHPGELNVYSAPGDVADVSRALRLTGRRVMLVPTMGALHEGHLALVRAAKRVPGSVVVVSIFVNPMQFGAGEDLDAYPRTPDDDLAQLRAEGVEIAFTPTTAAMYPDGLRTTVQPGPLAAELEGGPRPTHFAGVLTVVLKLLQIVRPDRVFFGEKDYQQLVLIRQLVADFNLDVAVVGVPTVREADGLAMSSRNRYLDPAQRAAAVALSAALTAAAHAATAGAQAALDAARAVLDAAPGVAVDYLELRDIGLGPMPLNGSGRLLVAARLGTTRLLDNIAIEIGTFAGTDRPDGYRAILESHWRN

[2] = reducers of endogenous Her2 protein level, primary screen, SKBR3 breast tumor cells, AlphaScreen, ATP viability (AID 461;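 active means Her2 level under about 52% in both replicate screens, with viability over 70% of control, limit read from the data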;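 on Her2 level: lower value means less Her2 protein in the cells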;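 on viability: percent of carrier control wells set as 100% viability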); settings: 18-24 h, measured here: SKBR3 viability, ATP luminescence, at 10 µM
[3] = target: Receptor tyrosine-protein kinase erbB-2 (Homo sapiens) (UniProt P04626); experiment: as above; settings: 18-24 h, at 10 µM, stronger effect = lower value
Chain of Receptor tyrosine-protein kinase erbB-2 (Homo sapiens) (P04626 whole entry, looked up): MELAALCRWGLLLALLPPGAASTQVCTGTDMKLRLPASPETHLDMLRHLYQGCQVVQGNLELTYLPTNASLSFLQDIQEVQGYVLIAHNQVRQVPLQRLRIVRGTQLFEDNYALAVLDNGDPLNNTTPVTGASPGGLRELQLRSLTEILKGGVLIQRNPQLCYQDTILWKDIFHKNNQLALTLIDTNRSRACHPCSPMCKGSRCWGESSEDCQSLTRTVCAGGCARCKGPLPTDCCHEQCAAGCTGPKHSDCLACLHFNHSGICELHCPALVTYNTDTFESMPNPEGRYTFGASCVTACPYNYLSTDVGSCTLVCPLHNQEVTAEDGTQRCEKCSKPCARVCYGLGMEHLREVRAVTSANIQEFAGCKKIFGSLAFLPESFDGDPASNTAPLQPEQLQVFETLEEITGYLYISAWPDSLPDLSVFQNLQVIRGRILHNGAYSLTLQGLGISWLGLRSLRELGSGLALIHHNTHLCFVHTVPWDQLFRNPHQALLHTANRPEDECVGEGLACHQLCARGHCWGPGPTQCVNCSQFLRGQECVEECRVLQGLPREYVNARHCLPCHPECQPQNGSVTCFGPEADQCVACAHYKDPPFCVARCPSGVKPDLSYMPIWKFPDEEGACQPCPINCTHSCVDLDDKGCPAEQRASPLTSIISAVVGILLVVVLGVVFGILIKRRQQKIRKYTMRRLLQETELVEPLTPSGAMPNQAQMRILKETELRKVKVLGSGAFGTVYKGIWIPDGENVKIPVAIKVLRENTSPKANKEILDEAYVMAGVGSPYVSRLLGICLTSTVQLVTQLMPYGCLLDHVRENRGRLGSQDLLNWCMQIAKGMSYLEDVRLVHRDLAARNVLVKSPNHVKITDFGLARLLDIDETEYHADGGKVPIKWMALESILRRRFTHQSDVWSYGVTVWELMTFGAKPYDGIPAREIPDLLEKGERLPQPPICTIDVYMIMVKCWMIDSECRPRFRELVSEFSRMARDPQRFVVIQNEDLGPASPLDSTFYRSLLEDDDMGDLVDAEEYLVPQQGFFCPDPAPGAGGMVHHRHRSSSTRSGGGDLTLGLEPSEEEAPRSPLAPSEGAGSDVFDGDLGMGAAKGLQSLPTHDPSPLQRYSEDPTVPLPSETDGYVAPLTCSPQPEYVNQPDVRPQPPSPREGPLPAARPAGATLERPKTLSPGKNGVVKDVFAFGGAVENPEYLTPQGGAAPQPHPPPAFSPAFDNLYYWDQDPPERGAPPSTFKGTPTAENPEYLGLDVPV

[4] = SK-BR-3 cell growth inhibitors, pilot screen, 24 h, human (AID 572;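 active means viability at or below 10% of carrier control in both of two separate runs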;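 further: compound exposure lasted between 18 and 24 h rather than exactly 24 h; 100% = carrier-treated control wells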); settings: SK-BR-3 viability, CellTiter-Glo luminescence, at 10 µM, stronger effect = lower value
[5] = HUVEC growth inhibition – cell-based, human, primary screen (AID 575;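 active means viability at or below 30% in both replicate assays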;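 further: 100% = median of untreated cell wells with 0.1% DMSO on each plate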); settings: HUVEC proliferation, CellTiter-Glo luminescence, 72 h; at 10 µM; stronger effect = lower value
Summary of the method: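 Assay system: Primary human umbilical vein endothelial cells | Quantity: 1250 cells per well | Medium: Supplemented EBM, 2% fetal bovine serum | Detection: CellTiter-Glo luminescence measuring cellular ATP | Read-out: % viability vs DMSO wells | Plate: Collagen-coated 384-well format | Times: 72 h exposure, 37 °C, 5% CO2, 30 min RT equilibration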

[6] = growth inhibitors of H69AR lung tumor, primary screen, human, duplicate replicates (AID 580;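 active means viability at or under a set limit in both replicates, limit being median viability minus 3 SD, cut at about 48% in these data, passing the limit was not always enough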;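 further: 100% = mean luminescence of untreated wells and 0% = no signal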); settings: H69AR lung tumor cells viability, ATP luminescence, 72 h; at 10 µM; stronger effect = lower value
[7] = reversal of MRP1-mediated doxorubicin resistance, pilot screen, H69AR cells, doxorubicin co-treatment (AID 601;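 active means viability loss from added drug above about 55%, and viability with drug at most 40%, in both replicates, limit read from the data, passing the limit was not always enough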); settings: CellTiter-Glo, 72 h, at 10 µM; for differential viability (reversal): stronger effect = higher value
[8] = 384-well plate pilot, post-Golgi transport modulator project, inhibition of yeast transport mutant growth (AID 636; in the data active means inhibition above about 31%); settings: absorbance 615 nm, about 18 h, stronger effect = higher value
[9] = growth suppression of yeast trafficking mutant, preliminary HTS, modulators of trafficking downstream of Golgi apparatus project, 1536-format plate, OD 615 nm (AID 637; in the data active means inhibition above about 30%); settings: yeast transport mutant growth, absorbance 615 nm, 18 h; stronger effect = higher value
[10] = H69AR cells + 2 uM doxorubicin, measured here: viability with 2 uM doxorubicin, stronger effect = lower value
[11] = H69AR cells, compound alone cytotoxicity

Compound: CN(Cc1ccc(-n2cccn2)cc1)C(=O)c1cnn2c1NC(c1ccco1)CC2C(F)(F)F (centres undefined)
- inhibition [1]: 0% (inactive)

Compound: CC1(C)Cc2c(sc3c2C2=NCCN2C=N3)CS1
- inhibition [1]: 3% (inactive)

Compound: Cc1ccc(-c2cn3nc(C)c(C)nc3n2)cc1
- inhibition [1]: 1% (inactive)

Compound: NCc1cccc(-n2cccn2)c1
- inhibition [1]: 0% (inactive)

Compound: C[N+]1(C)CCc2cc3c(cc2[C@H]1[C@@H]1OC(=O)c2c1ccc1c2OCO1)OCO3
- inhibition [1]: 0% (inactive)
- viability [2]: 89.5%
- Her2 level [3]: 102% (inactive)
- viability [4]: 89.5% (inactive)
- viability [5]: 87.1% (inactive)
- viability [6]: 113% (inactive)
- differential viability (reversal) ([7]; H69AR cells + 2 uM doxorubicin): 7.33% (inactive)
- viability [7, 10]: 105%
- viability [7, 11]: 113%

Compound: COC(=O)CCC(=O)Nc1ccc(S(=O)(=O)N2CCCCCC2)cc1
- inhibition [1]: 0% (inactive)

Compound: CN(C)CCCN1c2ccccc2Sc2ccc(Cl)cc21
- inhibition [1]: 0% (inactive)

Compound: CC(=O)Oc1cccc2c1C(=O)c1c(OC(C)=O)cc(C(=O)O)cc1C2=O
- inhibition [1]: 2% (inactive)

Compound: COc1ccc2[nH]cc(CCN(C)C)c2c1
- inhibition [1]: 0% (inactive)
- viability [2]: 108%
- Her2 level [3]: 126% (inactive)
- viability [4]: 108% (inactive)
- viability [5]: 86.3% (inactive)
- viability [6]: 108% (inactive)
- differential viability (reversal) ([7]; H69AR cells + 2 uM doxorubicin): 8.63% (inactive)
- viability [7, 10]: 99.5%
- viability [7, 11]: 108%

Compound: Cc1ccc(N2C(N)=NC(N)=NC23CCCC3)c(C)c1
- inhibition [1]: 3% (inactive)

Compound: CCOC(=O)C1CCCN(C(=O)Cc2ccc(OC)c(OC)c2)C1 (centres undefined)
- inhibition [1]: 0% (inactive)

Compound: Cc1ccc(S(=O)(=O)c2nc(-c3ccco3)oc2SCC(=O)NCC2CCCO2)cc1 (centres undefined)
- inhibition [1]: 0% (inactive)

Compound: CC(C)N(CCC(C(N)=O)(c1ccccc1)c1ccccn1)C(C)C (centres undefined)
- inhibition [1]: 0% (inactive)
- viability [2]: 85%
- Her2 level [3]: 114% (inactive)
- viability [4]: 85% (inactive)
- viability [5]: 121% (inactive)
- viability [6]: 91.8% (inactive)
- differential viability (reversal) ([7]; H69AR cells + 2 uM doxorubicin): -15.8% (inactive)
- viability [7, 10]: 108%
- viability [7, 11]: 91.8%

Compound: CN1CCN(C(=O)OC2c3nccnc3C(=O)N2c2ccc(Cl)cn2)CC1 (centres undefined)
- inhibition [1]: 8% (inactive)
- viability [2]: 91.5%
- Her2 level [3]: 108% (inactive)
- viability [4]: 91.5% (inactive)
- viability [5]: 106% (inactive)
- viability [6]: 94.1% (inactive)
- differential viability (reversal) ([7]; H69AR cells + 2 uM doxorubicin): -3.97% (inactive)
- viability [7, 10]: 98.1%
- viability [7, 11]: 94.1%

Compound: CC[C@@H]1C(=O)OC[C@@H]1Cc1cncn1C
- inhibition [1]: 0% (inactive)
- viability [2]: 94%
- Her2 level [3]: 107% (inactive)
- viability [4]: 94% (inactive) and 104% (inactive)
- viability [5]: 101% (inactive) and 91.9% (inactive)
- viability [6]: 102% (inactive) and 96% (inactive)
- differential viability (reversal) ([7]; H69AR cells + 2 uM doxorubicin): 12.4% (inactive) and -2.8% (inactive)
- viability [7, 10]: 89.8% and 98.8%
- viability [7, 11]: 102% and 96%

Compound: Clc1ccc(OCCCn2cncn2)cc1Cl
- inhibition [1]: 0% (inactive)

Compound: CCOC(=O)c1cnc2c(OC)cccc2c1N1CCN(c2ccc(OC)cc2)CC1
- inhibition [1]: 0% (inactive)

Compound: CC(C)NC(=O)c1ccccc1NC(=O)CCS(=O)(=O)Cc1ccccc1
- inhibition [1]: 2% (inactive)

Compound: CCC(=NCCCN1CCOCC1)c1c(O)n(Cc2ccccc2)c(=O)[nH]c1=O
- inhibition [1]: 0% (inactive)
- viability [2]: 108%
- Her2 level [3]: 107% (inactive)
- viability [4]: 108% (inactive)
- viability [5]: 84.3% (inactive)
- viability [6]: 89.2% (inactive)
- differential viability (reversal) ([7]; H69AR cells + 2 uM doxorubicin): -1.53% (inactive)
- viability [7, 10]: 90.7%
- viability [7, 11]: 89.2%
- inhibition [8]: -5.41% (inactive)
- inhibition [9]: -5.56% (inactive)

Compound: CC(C)=CCSc1nnc([C@@H](N)Cc2c[nH]c3ccccc23)o1
- inhibition [1]: 7% (inactive)
- viability [2]: 102%
- Her2 level [3]: 110% (inactive)
- viability [4]: 102% (inactive)
- viability [5]: 75.4% (inactive)
- viability [6]: 94% (inactive)
- differential viability (reversal) ([7]; H69AR cells + 2 uM doxorubicin): 2.83% (inactive)
- viability [7, 10]: 91.2%
- viability [7, 11]: 94%
- inhibition [8]: -0.27% (inactive)
- inhibition [9]: -8.39% (inactive)

Compound: CCC(COC(=O)c1cc(OC)c(OC)c(OC)c1)(c1ccccc1)N(C)C (centres undefined)
- inhibition [1]: 2% (inactive)
- viability [2]: 87.5%
- Her2 level [3]: 107% (inactive)
- viability [4]: 87.5% (inactive)
- viability [5]: 104% (inactive)
- viability [6]: 87.6% (inactive)
- differential viability (reversal) ([7]; H69AR cells + 2 uM doxorubicin): 11.9% (inactive)
- viability [7, 10]: 75.7%
- viability [7, 11]: 87.6%

Compound: COc1ccc(OC)c([C@@H](O)[C@H](C)NC(C)(C)C)c1
- inhibition [1]: 6% (inactive)
- viability [2]: 100%
- Her2 level [3]: 120% (inactive)
- viability [4]: 100% (inactive)
- viability [5]: 92.3% (inactive)
- viability [6]: 97.5% (inactive)
- differential viability (reversal) ([7]; H69AR cells + 2 uM doxorubicin): -0.98% (inactive)
- viability [7, 10]: 98.5%
- viability [7, 11]: 97.5%

Compound: COc1ccccc1N1CCN(Cc2cccc(OC)c2O)CC1
- inhibition [1]: 0% (inactive)
- viability [2]: 89%
- Her2 level [3]: 93% (inactive)
- viability [4]: 89% (inactive)
- viability [5]: 118% (inactive)
- viability [6]: 91.6% (inactive)
- differential viability (reversal) ([7]; H69AR cells + 2 uM doxorubicin): 5.07% (inactive)
- viability [7, 10]: 86.6%
- viability [7, 11]: 91.6%
- inhibition [8]: -5% (inactive)
- inhibition [9]: 5.25% (inactive)
